The nature of experiment [1]: Activation of LXR in mouse C2C12 cells assessed as induction of FAS mRNA expression at 10 uM after 24 hrs by quantitative RT-PCR analysis. The format is cell-based. The gist of the method: (§1)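 C2C12 myoblasts grown in DMEM/10% FBS, differentiated at confluence in 2% horse serum, medium changed every other day for 5 days; myotubes treated 24 h with or without T0901317 (1 μM). Total RNA, DNase-treated, oligo(dT) RT from 0.5 μg, SYBR green qPCR; normalized to β-actin (delta-delta Ct), fold over vehicle; mean ± SD of four determinants, one of two experiments.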

The nature of experiment [2]: Activation of LXR in mouse C2C12 cells assessed as induction of FAS mRNA expression at 10 uM after 24 hrs in presence of T0901317 by quantitative RT-PCR analysis. In kind it is cell-based. The essentials: as §1
Experiment [3] is described as follows: Activation of LXR in mouse C2C12 cells assessed as induction of SREBP1 mRNA expression at 10 uM after 24 hrs by quantitative RT-PCR analysis. The format is cell-based.
For experiment [4], the target named is T1, Peroxisome proliferator-activated receptor delta (Mus musculus) (UniProt P35396).
T1 sequence (whole entry): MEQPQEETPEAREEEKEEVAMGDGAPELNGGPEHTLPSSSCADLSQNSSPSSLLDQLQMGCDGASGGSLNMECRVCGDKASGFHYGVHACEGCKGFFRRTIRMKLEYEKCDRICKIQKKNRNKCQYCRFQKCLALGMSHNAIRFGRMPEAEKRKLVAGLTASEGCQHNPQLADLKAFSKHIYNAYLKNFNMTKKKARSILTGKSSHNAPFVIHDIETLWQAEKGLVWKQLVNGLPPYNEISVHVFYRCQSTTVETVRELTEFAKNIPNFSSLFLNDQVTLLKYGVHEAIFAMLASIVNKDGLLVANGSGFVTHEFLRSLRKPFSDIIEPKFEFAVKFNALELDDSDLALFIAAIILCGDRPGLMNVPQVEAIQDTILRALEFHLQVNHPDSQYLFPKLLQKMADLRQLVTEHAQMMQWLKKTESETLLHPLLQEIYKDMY
Description: Activation of PPARdelta in mouse C2C12 cells assessed as induction of ANGPTL4 mRNA expression at 10 uM after 24 hrs in presence of GW501516 by quantitative RT-PCR analysis. The format is cell-based. The gist of the method: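 Differentiated C2C12 myotubes (2% horse serum, 5 days) exposed 24 h with or without PPARδ agonist GW501516 (1 μM). mRNA quantified by SYBR green real-time RT-PCR, normalized to β-actin by delta-delta Ct, and expressed as fold induction vs vehicle; means ± SD of four determinants from one of two independent experiments; one-way ANOVA with Bonferroni.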

For a further experiment, the species on record is Homo sapiens. Description: Activation of PPARgamma/RXR heterodimer in human hepatoma cells assessed as potentiation of rosiglitazone-induced increase in ANGPTL4 mRNA level at 10 uM by quantitative RT-PCR analysis. The format is cell-based. The gist of the method: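 HLE human hepatoma cells (DMEM, 10% FBS, 37 °C, 5% CO2) treated with or without rosiglitazone; ANGPTL4 mRNA by SYBR green qRT-PCR, β-actin-normalized delta-delta Ct, fold vs vehicle; means ± SD of three determinants, representative of three experiments.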

The nature of experiment [5]: Activation of LXR in mouse C2C12 cells assessed as induction of ApoD mRNA expression at 10 uM after 24 hrs by quantitative RT-PCR analysis. In kind it is cell-based. The gist of the method:
as §1

The target in experiment [6] is T2, Retinoic acid receptor RXR-gamma (Homo sapiens) (UniProt P48443).
T2 sequence (whole entry): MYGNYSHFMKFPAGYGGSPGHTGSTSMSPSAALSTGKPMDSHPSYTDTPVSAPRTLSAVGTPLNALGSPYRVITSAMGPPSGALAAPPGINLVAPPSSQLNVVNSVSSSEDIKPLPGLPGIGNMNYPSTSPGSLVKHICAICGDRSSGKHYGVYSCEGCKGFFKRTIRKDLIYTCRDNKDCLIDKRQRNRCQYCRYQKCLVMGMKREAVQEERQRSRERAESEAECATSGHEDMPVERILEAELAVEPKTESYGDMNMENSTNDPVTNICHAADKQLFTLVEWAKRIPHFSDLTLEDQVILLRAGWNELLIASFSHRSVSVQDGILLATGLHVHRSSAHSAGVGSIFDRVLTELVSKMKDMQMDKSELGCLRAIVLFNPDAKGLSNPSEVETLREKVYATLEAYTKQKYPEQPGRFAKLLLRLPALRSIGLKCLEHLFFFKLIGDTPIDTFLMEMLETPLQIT
Description: Binding affinity to RXRgamma (unknown origin) by receptor-SRC1 cofactor complex formation assay. The gist of the method:
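Ligand-dependent binding of RXR isotype to coactivator SRC-1 in an NR cofactor kit, detected with HRP-conjugated anti-RXR antibody at OD450. The full agonist CD3254 defined 100% and vehicle 0%. Efficacy was taken as maximum B/Bmax% and potency as EC50.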

The nature of experiment [7]: Activation of LXR in mouse C2C12 cells assessed as induction of ApoE mRNA expression at 10 uM after 24 hrs in presence of T0901317 by quantitative RT-PCR analysis. In kind it is cell-based. The essentials: as §1
Experiment [8] in a line: Activation of LXR in mouse C2C12 cells assessed as induction of ApoD mRNA expression at 10 uM after 24 hrs in presence of T0901317 by quantitative RT-PCR analysis. The format is cell-based. The essentials:
as §1

For experiment [9], the target named is T3, Retinoic acid receptor RXR-alpha (Homo sapiens, UniProt P19793).
T3 sequence (P19793 whole entry): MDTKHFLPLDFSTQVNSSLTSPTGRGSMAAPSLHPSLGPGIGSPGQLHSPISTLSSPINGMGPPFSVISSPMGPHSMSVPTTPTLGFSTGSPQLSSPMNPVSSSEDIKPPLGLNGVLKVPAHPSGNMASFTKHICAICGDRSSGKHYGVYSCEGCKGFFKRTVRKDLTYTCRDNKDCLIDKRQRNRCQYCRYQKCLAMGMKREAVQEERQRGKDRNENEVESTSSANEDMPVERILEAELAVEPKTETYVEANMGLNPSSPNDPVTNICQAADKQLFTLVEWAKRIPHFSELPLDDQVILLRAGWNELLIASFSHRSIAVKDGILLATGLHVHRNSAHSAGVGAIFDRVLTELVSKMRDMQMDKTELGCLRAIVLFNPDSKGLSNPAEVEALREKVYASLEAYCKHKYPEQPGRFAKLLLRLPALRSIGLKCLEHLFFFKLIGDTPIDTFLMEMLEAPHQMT
Description: (§2) Agonist activity at human RXR-alpha expressed in HEK293 cells coexpressing with pCMX-beta-gal after 24 to 48 hrs by luciferase reporter gene assay. In kind it is cell-based. The essentials: (§3)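 HEK293 cells transfected by calcium phosphate with 60 ng pCMX-hRXR-α, 150 ng CRBPII-tk-Luc and 30 ng pCMX-β-gal plus carrier pUC18 (600 ng DNA per well). After 8 h the cells were washed and exposed to compound in medium with 10% FBS for 24−48 h. Luciferase was normalized to β-galactosidase. Triplicate or quadruplicate; representative of three independent experiments; EC50 from dose-response.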

In experiment [10] the target is T4, Retinoic acid receptor RXR-alpha (Homo sapiens) (UniProt P19793).
T4 sequence (whole entry): T3 sequence (P19793 whole entry)
The experiment is described as §2. The format is cell-based. The essentials: as §3

We go through one compound from ChEMBL document CHEMBL3351942, “Rexinoids isolated from Sophora tonkinensis with a gene expression profile distinct from the synthetic rexinoid bexarotene” (J Nat Prod, 2014).

What is called pEC50 is −log10 of the EC50, conventionally taken in molar units. A higher pEC50 goes with a small EC50.

pEC50: −log10 of the molar value. Activity calls are given as the source filed them. The rule behind the calls is not given here.

In the case of `CC(C)=CCc1cc([C@@H]2CC(=O)c3ccc(O)c(CC=C(C)C)c3O2)cc2c1OC(C(C)(C)O)C2` (stereo partly specified), the result in [1], in experiment [2], in experiment [6] and in experiment [8] was inactive. Moreover, the outcome (in [3]; in experiment [4]; in the experiment listed under Homo sapiens; in [5]; in experiment [7]) was Active. This compound also showed a pEC50 in experiment [9] of 6.11. Also, in experiment [10], the Activity entry was “Dose-dependent effect”.
